Reference: ChEMBL document CHEMBL1152594, “The design and optimization of a series of 2-(pyridin-2-yl)-1H-benzimidazole compounds as allosteric glucokinase activators” (Bioorg Med Chem, 2009)
Active and inactive are the calls of the source. The rule behind the calls is not given here.

How the values were obtained:
Mus musculus = assay: Hypoglycemic efficacy in high-fat diet-induced mouse assessed as acute glucose lowering at 10 mg/kg, po; format: functional, organism-based; set-up: dose 10 mg/kg
Summary of the method: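 They received compound orally in 0.5% methylcellulose vehicle, or vehicle alone. Blood glucose was measured just before dosing and at 1, 2, 3 and 4 h after.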

Hexokinase-4 [1] = target: T1, Hexokinase-4 (Homo sapiens, UniProt P35557); assay: Activation of human liver glucokinase expressed in Escherichia coli at 10 mM glucose concentration by glucose-6-phosphate coupled continuous spectrophotometric assay
T1 sequence (P35557 whole entry): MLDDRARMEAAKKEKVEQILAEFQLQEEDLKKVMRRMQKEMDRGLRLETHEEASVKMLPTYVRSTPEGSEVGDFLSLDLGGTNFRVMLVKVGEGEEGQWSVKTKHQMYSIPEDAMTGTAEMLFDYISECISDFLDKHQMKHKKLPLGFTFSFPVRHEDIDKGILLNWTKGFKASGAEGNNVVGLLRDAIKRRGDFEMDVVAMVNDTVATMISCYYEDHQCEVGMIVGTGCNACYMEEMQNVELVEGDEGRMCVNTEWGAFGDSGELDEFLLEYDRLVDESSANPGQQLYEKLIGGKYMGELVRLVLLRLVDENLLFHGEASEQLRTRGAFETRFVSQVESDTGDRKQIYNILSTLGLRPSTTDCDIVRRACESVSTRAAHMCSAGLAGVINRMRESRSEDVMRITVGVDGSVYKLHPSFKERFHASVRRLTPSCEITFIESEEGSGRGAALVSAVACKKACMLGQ

Hexokinase-4 [2] = target: T1, Hexokinase-4; assay: Activation of human liver glucokinase expressed in Escherichia coli at 2.5 mM glucose concentration by glucose-6-phosphate coupled continuous spectrophotometric assay
Rattus norvegicus [3] = assay: Hypoglycemic efficacy in Wistar rat assessed as reduction in area under the glucose curve at 1 mg/kg, po by oral glucose tolerance test; format: functional; set-up: scale not given: the % may be the effect or the level left
Summary of the method: (§1)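 In the Wistar rat OGTT, the compound was given orally. […] Groups were compared by one-way ANOVA followed by Dunnett's test, with significance at p < 0.05.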

Rattus norvegicus [4] = assay: Hypoglycemic efficacy in Wistar rat assessed as reduction in area under the glucose curve at 3 mg/kg, po by oral glucose tolerance test; format: functional; set-up: scale not given: the % may be the effect or the level left; summary of the method: as §1
[5] = AUC in Sprague-Dawley rat at 1 mg/kg, iv and 3 mg/kg, po; format: ADME, organism-based; details: plasma
Summary of the method: (§2)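 Male SD rats received 1 mg/kg iv or 3 mg/kg po. Plasma AUC, Cmax, T1/2, CLp and oral bioavailability (F) were derived from these dosings.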

[6] = Plasma clearance in Sprague-Dawley rat at 1 mg/kg, iv and 3 mg/kg, po; format: ADME, organism-based; summary of the method: as §2
[7] = Cmax in Sprague-Dawley rat at 1 mg/kg, iv and 3 mg/kg, po; format: ADME, organism-based; details: in vivo; summary of the method: as §2
[8] = Half life in Sprague-Dawley rat at 1 mg/kg, iv and 3 mg/kg, po; format: ADME, organism-based; details: in vivo; summary of the method: as §2
[9] = Oral bioavailability in Sprague-Dawley rat at 3 mg/kg, po; format: ADME, organism-based; details: in vivo; summary of the method: as §2
[10] = Oral bioavailability in Beagle dog at 1 mg/kg, po; details: in vivo
[11] = AUC in Beagle dog at 0.3 mg/kg, iv and 1 mg/kg, po; details: plasma
[12] = Cmax in Beagle dog at 0.3 mg/kg, iv and 1 mg/kg, po; details: in vivo
[13] = Half life in Beagle dog at 0.3 mg/kg, iv and 1 mg/kg, po; details: in vivo

| Structure (SMILES) | Activity (Mus musculus) | EC50 (Hexokinase-4 [1]) [nM] | EC50 (Hexokinase-4 [2]) [nM] | other results |
| --- | --- | --- | --- | --- |
| CCS(=O)(=O)c1ccc(Oc2cc3nc(-c4ccccn4)[nH]c3cc2CN2CCCC2=O)cc1 | Active | 60 | 350 | – |
| CCS(=O)(=O)c1ccc(Oc2cc3nc(-c4ccccn4)[nH]c3cc2Cn2ccnc2)cc1 | – | 120 | 430 | – |
| CCS(=O)(=O)c1ccc(Oc2cc3[nH]c(-c4ccccn4)nc3cc2CCC(=O)N(C)C)cc1 | – | 120 | 620 | – |
| CCS(=O)(=O)c1ccc(Oc2cc3nc(-c4ccccn4)[nH]c3cc2CN2C(=O)CN(C)C2=O)cc1 | – | 60 | 180 | – |
| CCS(=O)(=O)c1ccc(Oc2cc3nc(-c4ccccn4)[nH]c3cc2CN2CCCC2)cc1 | – | > 5000 | > 5000 | – |
| CCS(=O)(=O)c1ccc(Oc2cc3nc(-c4ccccn4)[nH]c3cc2CN2CCNC2=O)cc1 | – | > 5000 | > 5000 | – |
| CCS(=O)(=O)c1ccc(Oc2cc3nc(-c4ccccn4)[nH]c3cc2Cc2nnnn2C)cc1 | – | 70 | 410 | – |
| CCS(=O)(=O)c1ccc(Oc2cc3nc(-c4ccccn4)[nH]c3cc2CN(C)C(C)=O)cc1 | Active | 70 | 300 | – |
| CCS(=O)(=O)c1ccc(Oc2cc3nc(-c4ccccn4)[nH]c3cc2CN2CCOCC2=O)cc1 | – | 100 | 280 | – |
| CCS(=O)(=O)c1ccc(Oc2cc3nc(-c4ccccn4)[nH]c3cc2CN2CCOC2=O)cc1 | inactive | 60 | 250 | – |
| CCS(=O)(=O)c1ccc(Oc2cc3nc(-c4ccccn4)[nH]c3cc2CNC(C)=O)cc1 | – | 220 | 1410 | – |
| CCS(=O)(=O)c1ccc(Oc2cc3nc(-c4ccccn4)[nH]c3cc2CN2CCN(C)C2=O)cc1 | – | 80 | 320 | – |
| CCS(=O)(=O)c1ccc(Oc2cc3nc(-c4ccccn4)[nH]c3cc2CN2C(=O)COC2=O)cc1 | inactive | 20 | 90 | – |
| CCS(=O)(=O)c1ccc(Oc2cc3nc(-c4ccccn4)[nH]c3cc2CN2CCCS2(=O)=O)cc1 | – | 90 | 460 | – |
| CCN(Cc1cc2nc(-c3ccccn3)[nH]c2cc1Oc1ccc(S(=O)(=O)CC)cc1)C(C)=O | – | 110 | 500 | – |
| CCS(=O)(=O)c1ccc(Oc2cc3nc(-c4ccccn4)[nH]c3cc2CN2C(=O)CCC2=O)cc1 | Active | 40 | 160 | Activity (Rattus norvegicus [3]): 19%; Activity (Rattus norvegicus [4]): 27%; AUC [5]: 0.5 µM·h; clearance [6]: 32 mL/min/kg; Cmax [7]: 400 nM; half-life [8]: 0.6 h; bioavailability [9]: 16%; bioavailability [10]: 41%; AUC [11]: 4 µM·h; Cmax [12]: 400 nM; half-life [13]: 6.4 h |
